Runt-SMMHC FRET – blocks binding of human RUNX1 Runt domain to CBFb-SMMHC; Cerulean-Runt/Venus-CBFb-SMMHC FRET ratio 530/480, 1 h; inhibition, % at 20 µM; hit rate 0.74% among 220,000;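 active = mean inhibition across duplicate retests at 20 µM reaching about 50%, limit read from the data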;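 note: 0% = DMSO wells and 100% = wells with excess untagged CBFb-SMMHC; inhibitors lower the FRET ratio by blocking Runt binding to CBFb-SMMHC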
Target sequence (Q01196 whole entry, looked up, the tested form may be a part): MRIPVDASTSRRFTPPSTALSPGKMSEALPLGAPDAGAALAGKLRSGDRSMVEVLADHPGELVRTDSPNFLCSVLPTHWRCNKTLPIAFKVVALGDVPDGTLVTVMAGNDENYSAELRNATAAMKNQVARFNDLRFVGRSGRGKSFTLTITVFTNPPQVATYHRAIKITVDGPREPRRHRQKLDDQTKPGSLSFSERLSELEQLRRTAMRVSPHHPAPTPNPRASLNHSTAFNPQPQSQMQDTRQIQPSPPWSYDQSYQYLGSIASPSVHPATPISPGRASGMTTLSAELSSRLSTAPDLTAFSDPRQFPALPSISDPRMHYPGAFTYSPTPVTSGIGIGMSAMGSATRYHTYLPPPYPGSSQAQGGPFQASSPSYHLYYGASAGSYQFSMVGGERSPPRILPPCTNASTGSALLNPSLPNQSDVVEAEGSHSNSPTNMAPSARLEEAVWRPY
Target sequence (Q13951 whole entry, looked up, the tested form may be a part): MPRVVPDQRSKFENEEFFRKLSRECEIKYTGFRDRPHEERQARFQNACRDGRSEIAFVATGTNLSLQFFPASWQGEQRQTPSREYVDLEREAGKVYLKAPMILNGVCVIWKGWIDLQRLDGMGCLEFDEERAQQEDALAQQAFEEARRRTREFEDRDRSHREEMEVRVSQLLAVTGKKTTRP
CaV13 FRET inh – Primary screen for inhibitors of IQ motif and Ca2+-dependent inactivation inhibitor domain binding in CACNA1D, Förster resonance energy transfer in living cells, …. HEK cells, CFP/YFP FRET ICDI-IQ, plate reader, 10 min; percent FRET-ratio fall versus neutral wells. hit rate 0.098% among 340,000. AID 743397. inhibition, % at 12.3 µM;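 active = mean replicate inhibition of at least 30% and at least 1% of replicates passing that level; inconclusive = only one of the two criteria is met; inactive = neither criterion is met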;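 note: 0% = median of the neutral control wells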
RanGTP-Imp inh – disruptors of Ran-importin-beta complex formation – biochemical, FRET, CFP-Ran, YFP-importin-beta, homogeneous, primary screen. cell-free CFP-Ran/YFP-importin-beta FRET ratio. inhibition, % (test concentration not listed). hit rate 1.1% among 300,000. AID 2216;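 active = more than half of the replicate wells show a fall in the fluorescence ratio signal beyond about 16%, limit read from the data, passing the limit was not always enough; inconclusive = exactly half of the replicate wells pass the set limit; inactive = fewer than half of replicates pass the limit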;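 note: 0% = DMSO wells and 100% = Ran loaded with GDP instead of GTP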
Runt-CBFb FRET – blocks binding of human RUNX1 Runt domain to CBFb; hit rate 0.46% among 220,000; AID 1496; inhibition, % at 20 µM; Cerulean-Runt/Venus-CBFb FRET ratio 530/480, 1 h; Q01196+Q13951;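 active = inhibition over about 50% at 20 µM in the single-dose screen, limit read from the data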;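 note: 0% = DMSO wells and 100% = excess unlabeled CBFb competitor control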
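Buffer or medium: Tris pH 7.5 buffer with BSA. Assay system: Cerulean-labeled Runt domain protein. Amount: each fluorescent fusion protein 100 nM. Read-out basis: loss of energy transfer signal. Incubation: 1 h compound exposure, room temperature. Probe or stimulus: Venus-CBFb binding partner, 100 nM. Detection: FRET, excitation 422 nm, emission at 530 and 480 nm.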
* = called active by the depositor; ? = inconclusive; · = not tested or not shown; + = active, no number. Only some compounds are listed: those with a hit (about 1.2% of all), similar ones and a draw of the others.

SMILES	Runt-SMMHC FRET	CaV13 FRET inh	RanGTP-Imp inh	Runt-CBFb FRET
C[C@@H]1CCCCO[C@@H](CN(C)CC2CCCCC2)[C@@H](C)CN([C@H](C)CO)C(=O)c2cc(NC(=O)Nc3ccc4c(c3)OCO4)ccc2O1	·	-6	·	·
O=c1[nH]c2cc3c(cc2cc1CN(Cc1nnnn1CC1CCCO1)C1CCCCC1)OCO3 (centres undefined)	57*	-7	-103	18
CCOC(=S)SCc1cn2ccc(C)cc2n1	-7	-6	21*	4
Cn1cc(C(=O)Nc2ccc(F)c(Cl)c2)cn1	4	-5	-3	0
O=C(O)c1ccccc1-c1nc2ccccc2c(=O)[nH]1	0	-5	25*	0
CC(C)OC(=O)CC(=O)CSc1nc2c(cc1C#N)CCCCCC2	78*	-6	-2	50
CCOc1ccc(/C=C(\C(=O)O)c2ccc(S(=O)(=O)N3CCCCC3)s2)cc1OC	·	-7	·	·
Nc1c(Cl)ncnc1N/N=C/c1ccccn1	78*	-7	·	36
COc1ccccc1C(=O)NNC(=S)NC(=O)c1sc2ccccc2c1Cl	-7	-4	?	2
CCn1nc(NC(=O)CC(C)C)c2cc3ccc(C)cc3nc21	·	-4	10	·
Nc1c(C(=O)NC2CCCCC2)c2nc3ccccc3nc2n1/N=C/c1ccco1	52*	·	·	17
Cc1onc(-c2ccccc2)c1C(=O)Oc1ccccc1	-3	5	-3	-1
O=[N+]([O-])c1ccccc1S(=O)(=O)Nc1cccc(-c2ccc3nncn3n2)c1	·	-7	-1	·
O=C(CCCN1C(=O)CSc2ncccc21)N1CCN(Cc2ccccc2)CC1	-2	37*	0	-1
O=C(CC(=O)N1CCOCC1)N1CCOCC1	·	-5	·	·
CC1Cc2cc(S(=O)(=O)N3CCC(C(N)=O)CC3)ccc2N1C(=O)C1CC1 (centres undefined)	·	-2	18*	·
Cc1cc(=O)oc2c3c4c(cc12)OCCN4CCC3	·	19	143*	4
COc1ccc(-c2ncn(CCc3ccccc3OC)c2C(C)C)cc1	·	-5	·	·
CCCCn1c(NCc2ccccc2O)nc2ccccc21	0	-6	2	0
CCN1C(=S)SC(=O)C1=C1C=C(C)OC(C)=C1	-128	·	-4	-181
Cc1ccc(N=c2oc3cc(O)ccc3cc2C(N)=O)cc1	46	8	181*	10
Nc1cccc2c1C(=O)N(C(=O)/C=C/c1cccc(F)c1)C2=O	90*	-93	27*	-42
NC(=O)c1ccc(N=Cc2ccc([N+](=O)[O-])s2)cc1	-2	-5	·	0
O=[N+]([O-])c1ccccc1Nc1c2ccccc2nc2ccccc12	1	4	11	1
N#CC1(C#N)C(c2ccccc2)OC23CCCCC2C1(C#N)C(=N)O3 (centres undefined)	61	-4	42*	33
SMILES	Runt-SMMHC FRET	CaV13 FRET inh	RanGTP-Imp inh	Runt-CBFb FRET
COc1ccc(C=NNC(=O)c2ccccc2OCc2ccc(F)cc2)c(OC)c1	·	-16	·	·
CNC(=O)c1cc2c(=O)n3cc(C)ccc3nc2n(Cc2ccco2)c1=N	42	·	·	88*
CC(C)c1cc(=O)oc2c3c4c(cc12)CCCN4CCC3	-3	·	29*	14
Cc1ccc(Cn2c(=N)c(C(=O)NC3CCCC3)cc3c(=O)n4ccccc4nc32)cc1	·	·	-1	·
Cc1ccccc1N1CCN(C(=S)c2ccc([N+](=O)[O-])cc2)CC1	27	-19	26*	35
CCCS(=O)(=O)N1CCCC(C(=O)NCCCN(C)Cc2ccccc2)C1 (centres undefined)	-1	·	-2	2
Cc1ccc2cc(C#N)c(N3CCN(C(=O)c4ccccc4)CC3)nc2c1	·	-2	7	·
Cc1nc(CCNC(=O)Cc2ccc(Cl)cc2)cs1	0	39*	-3	0
CCOc1cc(C2C(C#N)=C(N)SC(N)=C2C#N)ccc1OCCN1CCOCC1	15	-6	?	24
NS(=O)(=O)c1ccc(N/N=C/c2ccc(O)c(O)c2O)c([N+](=O)[O-])c1	65*	-7	·	43
COC(=O)C1C(O)CCC2CN3CCc4c([nH]c5ccccc45)C3CC21 (centres undefined)	71*	·	65*	8
COc1ccccc1N1CCN(C2CCN(C3CCC(c4ccccc4)CC3)CC2)CC1 (centres undefined)	-1	·	-2	1
COc1cc(-n2nc(C)c3c2OC(N)=C(C#N)C3c2ccccc2)c(Cl)c(Br)c1O (centres undefined)	8	-3	65*	5
O=C(CC1SC(=NCC2CCCO2)NC1=O)Nc1cccc2ccccc12 (centres undefined)	0	-15	-2	81*
COc1cccc(CC(NC(C)=O)C(=O)NC2CCN(C(=O)c3ccc(Cl)cc3)CC2)c1 (centres undefined)	·	-3	-1	·
CCCC1=C(C(=O)OCC)C(c2ccccc2OC)NC(=O)N1 (centres undefined)	6	·	6	-2
CCOC(=O)c1c(NC(=O)c2ccco2)n(C2CCCCC2)c2nc3ccccc3nc12	32	4	79*	19
N=c1c(C(=O)NC2CCCC2)cc2c(=O)n3ccccc3nc2n1C1CCCCC1	·	16	181*	·
CC1CCc2sc3ncn4nc(C(=O)NCc5ccco5)nc4c3c2C1 (centres undefined)	-4	-4	120*	-2
COc1ccccc1C(=O)N/C(=C\c1ccccc1)C(=O)NCc1ccco1	·	-6	?	·
CC(C)OCCCn1c(=NC(=O)c2ccncc2)c(C#N)cc2c(=O)n3ccccc3nc21	46	-9	57*	10
CCOc1cc(C2C(C#N)=C(N)OC(C)=C2C(C)=O)c(Br)c(Br)c1OC(C)C (centres undefined)	-5	·	-4	-4
Cc1nnc(SCC(=O)Nc2ccccc2F)n1-c1ccc(F)cc1	·	-16	5	·
O=C(NNc1c2ccccc2nc2ccccc12)c1cccc(O)c1	35	-4	?	22
COc1cccc(/C=C/C(=O)NCc2ccc(S(N)(=O)=O)cc2)c1	2	-4	2	-2
Cc1ccc(C(=O)N2CCCC(N3CCN(c4ccccc4F)CC3)C2)s1 (centres undefined)	·	-5	-4	·
O=C(Nc1nc2c(s1)CN(Cc1ccccc1)CC2)c1c(F)cccc1F	98*	-5	-1	50
CC(C)Cn1c2nc3ccccc3nc2c2c(=O)n(CCN3CCOCC3)cnc21	11	0	6	8
O=C(COc1ccc(S(=O)(=O)N2CCOCC2)cc1)NCCc1ccccc1	·	-7	-2	·
CCCS(=O)(=O)NC(=O)C1(C)CCN(C(=O)c2c(F)cccc2F)C1 (centres undefined)	·	-6	·	·
